Assay [1] deals with T1, Chemerin-like receptor 1 (Homo sapiens, UniProt Q99788).
T1 sequence (Q99788 whole entry): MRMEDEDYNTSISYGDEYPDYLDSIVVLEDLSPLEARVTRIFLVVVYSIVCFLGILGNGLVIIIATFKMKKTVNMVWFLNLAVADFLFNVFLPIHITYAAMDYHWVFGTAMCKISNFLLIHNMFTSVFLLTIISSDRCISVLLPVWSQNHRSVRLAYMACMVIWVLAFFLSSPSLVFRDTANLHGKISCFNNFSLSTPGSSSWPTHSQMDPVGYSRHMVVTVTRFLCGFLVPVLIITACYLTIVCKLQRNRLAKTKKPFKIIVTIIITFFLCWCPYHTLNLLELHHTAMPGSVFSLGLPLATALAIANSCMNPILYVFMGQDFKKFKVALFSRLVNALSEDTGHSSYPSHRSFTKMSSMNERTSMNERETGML
The assay is described as follows: Inhibition of chemR23 in human CAL1 cells assessed as reduction in chemerin-induced intracellular calcium ion concentration preincubated for 45 mins followed by chemerin addition. The assay is classed as functional, cell-based. The essentials: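 CAL-1 cells, native human ChemR23, 1 × 10⁴/well in RPMI 1640 with 10 mM HEPES, Calcium-3 dye, amaranth 0.75 mg/mL final. Compounds at final 0–10 µM for 45 min at 37 °C, then human chemerin (final 50 ng/mL, 1% BSA buffer); intracellular Ca²⁺ read by kinetic fluorescence; mean of four measurements.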

Assay [2] deals with C-X-C chemokine receptor type 4 (Homo sapiens, UniProt P61073). Description: Inhibition of CXCR4 expressed in human CAL1 cells assessed as reduction in SDF1alpha-induced intracellular calcium ion concentration preincubated for 45 mins followed by SDF1alpha addition. The format is functional, cell-based. The essentials:
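CAL-1 cells (1 × 10⁴/well) loaded with Calcium-3 in RPMI1640, 10 mM HEPES, amaranth 0.75 mg/mL final. Compounds at final 0–10 µM for 45 min at 37 °C, then human SDF-1α (final 5 × 10^-3 µM, in buffer with 1% BSA); intracellular Ca²⁺ read by kinetic fluorescence.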
A general note: A change in cytosolic calcium serves as a functional read-out for many receptors and channels.

Assay [3] addresses T1, Chemerin-like receptor 1. Description: Agonist activity at chemR23 expressed in human CAL1 cells assessed as increase in intracellular calcium ion concentration. The assay is classed as functional, cell-based.
Assay [4] addresses T2, Chemerin-like receptor 1 (Homo sapiens) (UniProt Q99788).
T2 sequence (whole entry): T1 sequence (Q99788 whole entry)
Description: Induction of chemR23 internalization in human CAL1 cells at 3 uM incubated for 30 mins at 37 degC by flow cytometric analysis. The assay is classed as cell-based. The essentials: (§1)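 CAL-1 cells in RPMI1640 with 10 mM HEPES, 4.5 × 10⁵ cells per tube, exposed to compounds at 37 °C or 4 °C for 30 min; chemerin 50 ng/mL as reference ligand. Washed with PBS containing 2% FBS, stained with anti-ChemR23 antibody; surface ChemR23 measured by flow cytometry, single determination (N = 1).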

The target of assay [5] is T2, Chemerin-like receptor 1 (Homo sapiens). Description: Induction of chemR23 internalization in human CAL1 cells at 3 uM incubated for 30 mins at 4 degC by flow cytometric analysis. The assay is classed as cell-based. In short, it runs like this:
as §1
For orientation: Flow cytometry measures light scatter and fluorescence of single cells or particles in a stream.

Assay [6] concerns the target T3, Chemerin-like receptor 1 (Mus musculus, UniProt P97468).
T3 sequence (P97468 whole entry): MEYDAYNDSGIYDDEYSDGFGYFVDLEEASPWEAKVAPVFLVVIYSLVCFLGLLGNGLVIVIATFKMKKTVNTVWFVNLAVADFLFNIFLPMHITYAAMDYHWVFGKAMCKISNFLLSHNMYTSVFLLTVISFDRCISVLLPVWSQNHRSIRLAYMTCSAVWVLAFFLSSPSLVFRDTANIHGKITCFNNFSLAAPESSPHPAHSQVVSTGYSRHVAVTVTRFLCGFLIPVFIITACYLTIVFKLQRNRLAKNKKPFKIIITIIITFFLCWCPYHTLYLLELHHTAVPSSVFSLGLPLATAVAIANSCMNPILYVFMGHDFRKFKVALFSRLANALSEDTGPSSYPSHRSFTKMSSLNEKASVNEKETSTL
The assay is described as follows: Inhibition of chemR23 expressed in mouse BA/F3 cells assessed as reduction in chemerin-induced intracellular calcium ion concentration preincubated for 45 mins followed by chemerin addition. The assay is classed as functional, cell-based. The essentials:
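Ba/F3 cells stably expressing mouse ChemR23, 1 × 10⁴/well, loaded with Calcium-3 in RPMI1640, 10 mM HEPES, amaranth 0.75 mg/mL final. Compounds at final 0–10 µM for 45 min at 37 °C, then mouse chemerin (final 2 ng/mL, 1% BSA buffer); intracellular Ca²⁺ read by kinetic fluorescence.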

The target in assay [7] is T2, Chemerin-like receptor 1 (Homo sapiens). The assay is described as follows: Induction of chemR23 internalization in human CAL1 cells at 10 uM incubated for 30 mins at 37 degC by flow cytometric analysis. The assay is classed as cell-based. The essentials: as §1
For assay [8] the target is unchanged. Description: Induction of chemR23 internalization in human CAL1 cells at 10 uM incubated for 30 mins at 4 degC by flow cytometric analysis. The assay is classed as cell-based. The essentials:
as §1

Active and inactive are the calls of the source. The rule behind the calls is not given here.

Chain of C-X-C chemokine receptor type 4 (P61073 whole entry): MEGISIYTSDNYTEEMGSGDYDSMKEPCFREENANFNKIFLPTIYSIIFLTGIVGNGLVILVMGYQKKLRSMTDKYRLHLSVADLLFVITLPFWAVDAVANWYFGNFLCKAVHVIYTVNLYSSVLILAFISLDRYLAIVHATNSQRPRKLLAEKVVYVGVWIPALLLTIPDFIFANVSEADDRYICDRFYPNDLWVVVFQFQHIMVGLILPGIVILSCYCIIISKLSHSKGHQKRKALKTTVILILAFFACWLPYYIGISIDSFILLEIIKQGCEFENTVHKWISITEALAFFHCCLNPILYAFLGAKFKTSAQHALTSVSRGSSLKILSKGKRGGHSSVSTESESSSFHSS

Take `CCCCN(Cc1ccc(-c2ccccc2-c2nnn[nH]2)cc1)c1nc2cc(C)ccc2o1`: the IC50 at Chemerin-like receptor 1 [1] came out at 2.5 µM; in assay [2], 8.6 µM. The EC50 at Chemerin-like receptor 1 [3] is 3.9 µM.
With `CCCCN(c1nc2ccccc2o1)[C@@H](C)c1ccc(-c2ccccc2-c2nnn[nH]2)cc1`, the IC50 at Chemerin-like receptor 1 [1] was determined as 7.6 µM; in assay [2] it was 9.9 µM. At Chemerin-like receptor 1 [3], the EC50 was over 10 µM. Also, the result in assay [4] was Active. The outcome in assay [5] was inactive.
`CCCCN(c1nc2cc(C(=O)NC)ccc2o1)[C@H](C)c1ccc(-c2ccccc2-c2nnn[nH]2)cc1`: the values for the IC50 (at Chemerin-like receptor 1 [1]; in assay [2]; on Chemerin-like receptor 1 [6]) were 0.038 µM, over 10 µM and 0.15 µM, respectively. Also, the EC50 at Chemerin-like receptor 1 [3] came to 0.28 µM.
Turning to `CCCCN(c1nc2cc(N(C)C(N)=O)ccc2o1)[C@H](C)c1ccc(-c2ccccc2-c2nnn[nH]2)cc1`, the half-maximal inhibitory concentration (IC50) at Chemerin-like receptor 1 [1] is over 30 µM; at Chemerin-like receptor 1 [6] it was over 10 µM.
For the molecule `CCCCN(c1nc2ccccc2o1)C(C)c1ccc(-c2ccccc2-c2nnn[nH]2)cc1` (racemic), the results for the IC50 (on Chemerin-like receptor 1 [1]; in assay [2]) were 0.25 µM and 8.8 µM, respectively. In addition, at Chemerin-like receptor 1 [3], the EC50 amounted to 2.7 µM.
As for `CCCCN(c1nc2cc(NC(=O)N(C)C)ccc2o1)[C@H](C)c1ccc(-c2ccccc2-c2nnn[nH]2)cc1`, the values for the IC50 (at Chemerin-like receptor 1 [1]; in assay [2]; at Chemerin-like receptor 1 [6]) were 0.032 µM, over 10 µM and 0.51 µM, respectively.
In the case of `CCCCN(c1nc2cc(NC(C)=O)ccc2o1)[C@H](C)c1ccc(-c2ccccc2-c2nnn[nH]2)cc1`, the IC50 was 0.44 µM on Chemerin-like receptor 1 [1], over 10 µM in assay [2] and 2.1 µM at Chemerin-like receptor 1 [6]. Also, the EC50 at Chemerin-like receptor 1 [3] was 1.5 µM.
For `c1ccc(-c2nnn[nH]2)c(-c2ccc(CN(CC3CCCC3)c3nc4ccccc4o3)cc2)c1`, the IC50 on Chemerin-like receptor 1 [1] was found to be 2.2 µM; in assay [2] it was 3.5 µM. Moreover, the EC50 on Chemerin-like receptor 1 [3] came out at 8.3 µM.
In the case of `c1ccc(CN(Cc2ccc(-c3ccccc3-c3nnn[nH]3)cc2)c2nc3ccccc3o2)nc1`, the IC50 at Chemerin-like receptor 1 [1] is 2.8 µM; in assay [2] it was over 10 µM. In addition, the EC50 at Chemerin-like receptor 1 [3] was over 10 µM.
Turning to `CCCCN(Cc1ccc(-c2ccccc2-c2nnn[nH]2)cc1)c1nc2cc(CC(=O)NC)ccc2o1`, the IC50 on Chemerin-like receptor 1 [1] is 1 µM; in assay [2], over 10 µM. In addition, on Chemerin-like receptor 1 [3], the EC50 stood at 3.9 µM.
Regarding `CCCCN(c1nc2ccccc2o1)[C@H](C)c1ccc(-c2ccccc2-c2nnn[nH]2)cc1`, the IC50 amounted to 0.11 µM on Chemerin-like receptor 1 [1], 8.7 µM in assay [2] and 0.15 µM on Chemerin-like receptor 1 [6]. Besides, the EC50 on Chemerin-like receptor 1 [3] was found to be 1.2 µM. Moreover, the outcome in assay [4] was Active. The outcome in assay [5] was inactive.
As for `CCCCCN(Cc1ccc(-c2ccccc2-c2nnn[nH]2)cc1)c1nc2ccccc2o1`, the IC50 at Chemerin-like receptor 1 [1] was 3.3 µM; in assay [2] it was 5.6 µM. Further, the EC50 at Chemerin-like receptor 1 [3] was 6.6 µM.
As to `CCCCN(c1nc2cc(NC(N)=O)ccc2o1)[C@H](C)c1ccc(-c2ccccc2-c2nnn[nH]2)cc1`, the IC50 on Chemerin-like receptor 1 [1] is 0.037 µM; in assay [2], over 10 µM; at Chemerin-like receptor 1 [6] it was 0.43 µM.
On to `c1cncc(CN(Cc2ccc(-c3ccccc3-c3nnn[nH]3)cc2)c2nc3ccccc3o2)c1`, for which the IC50 (at Chemerin-like receptor 1 [1]; in assay [2]) was over 10 µM in each case. Further, at Chemerin-like receptor 1 [3], the EC50 is over 10 µM.
On to `CCCCN(c1nc2cc(CNC(=O)NC)ccc2o1)[C@H](C)c1ccc(-c2ccccc2-c2nnn[nH]2)cc1`, for which the results for the IC50 (at Chemerin-like receptor 1 [1]; in assay [2]; at Chemerin-like receptor 1 [6]) were 0.048 µM, over 10 µM and 13 µM, respectively. The EC50 at Chemerin-like receptor 1 [3] was 1.3 µM.
Consider `CCCCN(Cc1ccc(-c2ccccc2-c2nnn[nH]2)cc1)c1nc2cc(Cl)cc(C)c2o1`, for which the IC50 at Chemerin-like receptor 1 [1] is 2.5 µM; in assay [2], 3.9 µM. The EC50 at Chemerin-like receptor 1 [3] was over 10 µM.
The matching figures for `CCCCN(Cc1ccc(-c2ccccc2-c2nnn[nH]2)cc1)c1nc2cc(Cl)cc(Cl)c2o1`: 1.2 µM, 2.9 µM and over 10 µM.
Consider `CCCCN(Cc1ccc(-c2ccccc2-c2nnn[nH]2)cc1)c1nc2cc(Cl)c(C)cc2o1`, for which the values for the IC50 (at Chemerin-like receptor 1 [1]; in assay [2]) were 3.3 µM and 5.5 µM, respectively. In addition, the EC50 on Chemerin-like receptor 1 [3] is over 10 µM.
The matching figures for `CCCCN(c1nc2ccccc2o1)C(CC)c1ccc(-c2ccccc2-c2nnn[nH]2)cc1` (configuration not stated): 0.94 µM, 8.8 µM and 4.5 µM.
Turning to `c1ccc(-c2nnn[nH]2)c(-c2ccc(CN(Cc3ccncc3)c3nc4ccccc4o3)cc2)c1`, the IC50 (at Chemerin-like receptor 1 [1]; in assay [2]) was over 10 µM throughout. At Chemerin-like receptor 1 [3], the half-maximal effective concentration (EC50) was over 10 µM.
On to `CCCCN(c1nc2ccccc2o1)C(c1ccc(-c2ccccc2-c2nnn[nH]2)cc1)C1CC1` (configuration not stated), for which the IC50 (on Chemerin-like receptor 1 [1]; in assay [2]) was over 3 µM each time. At Chemerin-like receptor 1 [3], the EC50 is over 3 µM.
Turning to `CCCCN(c1nc2ccccc2o1)C(C)(C)c1ccc(-c2ccccc2-c2nnn[nH]2)cc1`, the figures for the IC50 (on Chemerin-like receptor 1 [1]; in assay [2]) were 8.4 µM and over 10 µM, respectively. At Chemerin-like receptor 1 [3], the EC50 was over 10 µM.
For the molecule `CCCCN(c1nc2cc(NC(=O)NC)ccc2o1)[C@H](C)c1ccc(-c2ccccc2-c2nnn[nH]2)cc1`, the IC50 was 0.034 µM at Chemerin-like receptor 1 [1], over 10 µM in assay [2] and 0.94 µM on Chemerin-like receptor 1 [6].
On to `CCCCN(Cc1ccc(-c2ccccc2-c2nnn[nH]2)cc1)c1nc2cc(C(=O)OC)ccc2o1`, for which the IC50 is 4.3 µM on Chemerin-like receptor 1 [1] and over 10 µM in assay [2]. Further, the EC50 on Chemerin-like receptor 1 [3] was over 10 µM.
For `CCCCN(Cc1ccc(-c2ccccc2-c2nnn[nH]2)cc1)c1nc2cc(CC(=O)OC)ccc2o1`, the IC50 at Chemerin-like receptor 1 [1] is 2.4 µM; in assay [2], over 10 µM. Also, at Chemerin-like receptor 1 [3], the EC50 is over 10 µM.
Turning to `c1ccc(CN(Cc2ccc(-c3ccccc3-c3nnn[nH]3)cc2)c2nc3ccccc3o2)cc1`, the IC50 on Chemerin-like receptor 1 [1] is over 10 µM; in assay [2], 9.6 µM. The EC50 at Chemerin-like receptor 1 [3] is over 10 µM.
`CCCCN(c1nc2cc(CC(=O)NC)ccc2o1)[C@H](C)c1ccc(-c2ccccc2-c2nnn[nH]2)cc1`: the figures for the IC50 (on Chemerin-like receptor 1 [1]; in assay [2]; on Chemerin-like receptor 1 [6]) were 0.12 µM, over 10 µM and over 10 µM, respectively. Besides, at Chemerin-like receptor 1 [3], the EC50 came out at 2.3 µM.
As to `CCCCN(Cc1ccc(-c2ccccc2-c2nnn[nH]2)cc1)c1nc2ccccc2o1`, the IC50 at Chemerin-like receptor 1 [1] was 3.3 µM; in assay [2], 9.7 µM. Further, at Chemerin-like receptor 1 [3], the EC50 was 5.2 µM. The result in assay [7] was Active. Besides, the outcome in assay [8] was inactive.
For the molecule `COCCN(Cc1ccc(-c2ccccc2-c2nnn[nH]2)cc1)c1nc2ccccc2o1`, the IC50 at Chemerin-like receptor 1 [1] is 3.4 µM; in assay [2], over 10 µM. The EC50 on Chemerin-like receptor 1 [3] was over 10 µM.

The IC50 is the concentration at which inhibition is half-maximal. What is called EC50 is the midpoint of the concentration-response curve.

(Values after ChEMBL document CHEMBL4364337, “The discovery and optimization of a series of 2-aminobenzoxazole derivatives as ChemR23 inhibitors” (Bioorg Med Chem, 2019).)
